Bioassay records (PubChem BioAssay)
mABHD4 FP – inhibitors of mouse ABHD4; purified mABHD4, FP-Rh probe fluorescence polarization; inhibition, % at 8.92 µM; actives 0.54% (n = 370,000); AID 720543;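 active = inhibition exceeding the mean over every tested compound plus 3 SD, cut at about 30% in these data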;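 note: 0% = plate median of compound wells and 100% = S159A mutant with DMSO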
Target sequence (Q8VD66 whole entry, looked up): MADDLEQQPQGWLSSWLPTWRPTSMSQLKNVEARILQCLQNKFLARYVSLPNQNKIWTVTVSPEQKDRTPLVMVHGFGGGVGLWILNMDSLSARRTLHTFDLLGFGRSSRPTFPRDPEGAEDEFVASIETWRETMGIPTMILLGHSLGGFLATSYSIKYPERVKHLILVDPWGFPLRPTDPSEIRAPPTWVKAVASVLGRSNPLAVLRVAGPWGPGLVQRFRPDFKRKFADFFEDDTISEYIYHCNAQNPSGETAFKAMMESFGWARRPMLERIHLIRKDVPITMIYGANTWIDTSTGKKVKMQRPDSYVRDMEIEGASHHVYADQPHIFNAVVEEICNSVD
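System: mouse ABHD4 enzyme, wild type / Medium: HEPES pH 7.0, NaCl, Pluronic buffer / Reagent: FP-Rh activity-based fluorescent probe / Control set: S159A mutant high control, sample median low control / Detection: fluorescence polarization with parallel and perpendicular emission, 525/598 nm / Schedule: 45 min + 60 min at 25 °C / Compound dosing: 8.92 µM, single dose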
HTRA1 inh – inhibitors of human serine peptidase HTRA1; Q92743; recombinant HTRA1, FP-rhodamine activity-based probe, fluorescence polarization; inhibition, % at 5.96 µM; actives 0.5% (n = 340,000); in the data active = inhibition above about 36%;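 note: 0% = enzyme with DMSO and 100% = wells lacking enzyme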
PRMT1 FP inh – PRMT1 (human) inhibition, primary screen | Q99873 | recombinant PRMT1, activity-based probe fluorescence polarization | inhibition, % at 2.79 µM | actives 1.3% (n = 370,000) | AID 652257;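 active = inhibition above about 21% made by adding two undisclosed values, limit read from the data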
Target sequence (Q99873 whole entry, looked up): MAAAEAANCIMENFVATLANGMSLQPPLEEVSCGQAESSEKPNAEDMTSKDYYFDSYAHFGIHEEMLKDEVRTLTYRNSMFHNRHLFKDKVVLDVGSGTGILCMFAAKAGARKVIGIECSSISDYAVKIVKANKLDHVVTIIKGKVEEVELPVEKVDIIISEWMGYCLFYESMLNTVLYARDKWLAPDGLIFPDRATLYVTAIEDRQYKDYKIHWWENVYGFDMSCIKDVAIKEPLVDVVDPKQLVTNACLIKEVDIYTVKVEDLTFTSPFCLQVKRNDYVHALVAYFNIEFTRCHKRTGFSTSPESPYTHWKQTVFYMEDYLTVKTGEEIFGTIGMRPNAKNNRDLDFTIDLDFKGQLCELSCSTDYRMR
rCAG binder – molecules binding r(CAG) RNA repeats; r(CAG) RNA repeat, TO-PRO-1 dye displacement fluorescence; inhibition, % at 3 µM; actives 1.3% (n = 370,000); AID 651821;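 active = inhibition above the plate cutoff, the mean of all test compounds on that plate plus 3 SD, cut at about 35% in these data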;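 note: 0% = DMSO alone and 100% = 100 µM mitoxantrone as full dye displacement; higher means more dye released from RNA so lower well fluorescence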
SIAE inh – inhibitors of human sialic acid acetylesterase SIAE. Q9HAT2. SIAE FP-Rh probe binding, fluorescence polarization. inhibition, % at 9.66 µM. actives 0.69% (n = 370,000);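 active = inhibition above a cutoff: mean of compounds within the control limits plus 3 SD of those, cut at about 17% in these data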;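 note: 0% = plate median of compound wells and 100% = probe without SIAE protein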
rCAG bind conf – r(CAG) RNA repeat binding, confirmation. TO-PRO-1 dye displacement fluorescence. AID 652065. shares compounds with rCAG binder. actives 70% (n = 4,300). inhibition, % at 3 µM;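 active = inhibition above a per-plate cutoff, the mean inhibition of sample wells plus 3 SD, cut at about 35% in these data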;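 note: loss of TO-PRO-1 fluorescence as compound displaces dye from 1x1 AA loop RNA; 0% = DMSO only wells and 100% = 100 µM mitoxantrone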
dCAG dye counter – DNA CAG dye complex inhibition counter-screen; actives 94% (n = 4,300); AID 652068; inhibition, % at 3 µM; shares compounds with rCAG binder; d(CAG) DNA oligo TO-PRO-1 dye displacement, fluorescence;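 active = inhibition above its plate's cutoff, the mean test-well inhibition plus 3 SD, cut at about 4.8% in these data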;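 note: 0% = DNA dye mix with DMSO and 100% = 100 µM mitoxantrone; hits displace the dye from DNA and so lower well fluorescence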
Numbers without * were called inactive; nt = no result given. Most compounds without a hit are left out; they make up all but 3.3% or so of the library.

SMILES | mABHD4 FP | HTRA1 inh | PRMT1 FP inh | rCAG binder | SIAE inh | rCAG bind conf | dCAG dye counter
C#CCNC(=O)C[C@H]1C(=O)N(CCCOC)C2=CCCCC[C@]21C(=O)OC | 2.4 | nt | -3.4 | 3.8 | 4.5 | nt | nt
COc1ccc(NS(=O)(=O)c2ccc3nc(COc4ccc5ccccc5c4)[nH]c3c2)cc1 | -96.5 | -85.1 | 0.1 | 50.8* | -179.5 | 19.4 | 14.4*
CCN(C(=O)COC(=O)c1ccc(Cl)c(N)c1)C1CCS(=O)(=O)C1 (stereo unspecified) | -4.6 | -10.3 | -1.0 | -0.3 | -2.9 | nt | nt
CCOc1ccc(-n2c(=S)sc3c(=O)n(-c4ccccc4)c(SCC(=O)O)nc32)cc1 | 14.0 | -2.9 | 10.4 | 39.3* | -4.2 | 26.1 | 5.7*
Cc1ccc(NC(=O)c2ccc(NCCN)c([N+](=O)[O-])c2)cc1Cl | 4.7 | -46.7 | 2.2 | 38.1* | -17.7 | 22.3 | -1.7
CC(CCc1ccccc1)NC(=O)COC(=O)c1cc(NS(=O)(=O)c2ccc(Cl)c([N+](=O)[O-])c2)ccc1O (stereo unspecified) | -26.2 | -28.3 | 3.4 | 46.4* | -16.6 | 43.4* | 12.3*
CC1(C)CC(NC(=O)c2ccccc2)CC(C)(C)N1 | -1.4 | 4.5 | -10.0 | -2.5 | -0.3 | nt | nt
Cc1ccc(Cc2c(-c3ccc(Br)cc3)nc3ccc(Cl)cn23)cc1 | -18.8 | nt | -1.7 | 41.2* | -13.8 | 12.0 | 10.1*
CCCn1c(C)c(CC(=O)Nc2ccc(N(C)c3ccccn3)cc2)c2ccccc21 | 6.5 | nt | 4.3 | 5.1 | 5.6 | nt | nt
COc1cc(OC)c(OC)cc1/C=C/C(=O)c1ccc(NS(=O)(=O)c2ccc(C)cc2)cc1 | -33.4 | -19.3 | -5.8 | 46.3* | 6.5 | 38.8* | 16.0*
CC(OC(=O)c1ccc(NS(=O)(=O)c2ccc3[nH]c(=O)[nH]c3c2)cc1)C(=O)Nc1ccc(Cl)cc1 (stereo unspecified) | -89.2 | -56.8 | -2.8 | 42.8* | -78.9 | 27.6 | 12.7*
O=C(CSCc1ccccc1)Nc1cccc(C(=O)Nc2ccccc2C(=O)O)c1 | -21.0 | -21.5 | -0.3 | 71.7* | -16.4 | 55.1* | 17.6*
CC(C)NC(=O)c1onc(CSc2cccc3ccccc23)c1C(=O)O | -9.1 | -12.7 | 1.0 | 36.3* | -7.7 | 29.7 | 7.2*
COc1ccc(CCN2C(=O)CC(NNC(=O)c3ccccc3Br)C2=O)cc1 (stereo unspecified) | -6.4 | 1.9 | -1.9 | 0.7 | -0.5 | nt | nt
CC(=O)c1cc(-c2ccc(-c3cc(C(=O)O)c4ccccc4n3)cc2)c(=O)n2c1CCC2 | -2.5 | nt | 7.6 | 19.1 | -2.9 | nt | nt
CCNC(=O)O[C@@H]1C=C[C@@H](C#Cc2ccc(C(C)(C)C)cc2)O[C@@H]1COC(C)=O | -6.2 | nt | -3.0 | 3.3 | 8.9 | nt | nt
O=C1CCCN1c1ccc(S(=O)(=O)N2CCCCC2)cc1[N+](=O)[O-] | 3.2 | 2.7 | -0.1 | -1.9 | -5.9 | nt | nt
CN(C)c1cccc(C(=O)Nc2ccc(S(=O)(=O)Nc3nccs3)cc2)c1 | 27.7 | 4.3 | 0.1 | 35.9* | 0.6 | 28.1 | 10.0*
COc1cc(/C=C2/S/C(=N/S(=O)(=O)Cc3ccccc3)NC2=O)c([N+](=O)[O-])cc1OC | 2.2 | 0.4 | 7.8 | 72.7* | -3.1 | 67.0* | 28.7*
O=C(O)C(Cc1ccccc1)N1C(=O)/C(=C/c2cccs2)SC1=S (stereo unspecified) | 9.2 | nt | 15.4 | 66.9* | 6.6 | 49.2* | 17.6*
Cc1ccc(Nc2nc(Cl)c(C=O)s2)cc1Cl | -11.9 | -35.6 | 0.4 | 42.8* | -6.5 | 20.2 | 12.2*
COc1ccc(C[C@](C)(N)C(=O)O)cc1OC | 21.3 | 4.6 | 18.9 | 2.0 | 14.7 | nt | nt
O=C(Nc1ccccc1C(=O)O)c1cc(S(=O)(=O)Nc2cccc(F)c2)ccc1Cl | -18.9 | -14.8 | -7.6 | 45.5* | 4.5 | 30.4 | 9.3*
CCOc1cc(CC(=O)N[C@@H](CC(C)C)c2ccccc2N2CCCCC2)ccc1C(=O)O | -4.2 | 1.1 | -1.9 | 46.9* | 2.7 | 36.0* | 9.8*
CCOC(=O)c1c(-c2cc(OC)c(OC)c(OC)c2)csc1NC(=O)c1ccccc1 | -1.8 | -38.4 | -1.3 | 3.8 | -1.7 | nt | nt
SMILES | mABHD4 FP | HTRA1 inh | PRMT1 FP inh | rCAG binder | SIAE inh | rCAG bind conf | dCAG dye counter
COc1ccc(/C=C2\SC(=Nc3ccccc3Cl)NC2=O)c(OC)c1 | -9.9 | -20.1 | -0.1 | 38.8* | -2.1 | 45.6* | 12.5*
COc1ccc(N(CC(=O)Nc2cc(OC)c(OC)cc2C(=O)O)S(=O)(=O)c2c(C)noc2C)cc1 | -9.4 | -0.4 | 4.7 | 40.8* | -4.5 | 24.1 | 3.3
CCOc1ccc(-n2c(SCC(=O)Nc3ccc(S(=O)(=O)Nc4nccs4)cc3)nnc2-c2ccccc2)cc1 | -54.2 | nt | 1.6 | 80.3* | -43.9 | 72.5* | 38.4*
COc1cccc(C(=O)/C=C/Nc2ccc(S(=O)(=O)Nc3ncccn3)cc2)c1 | -5.2 | -1.3 | -2.2 | 6.4 | -0.1 | nt | nt
CCC(C)CNC(=O)c1cn(C(C)c2ccccc2)nn1 (stereo unspecified) | -1.8 | nt | -0.2 | -0.3 | 4.5 | nt | nt
CCOC(=O)C1=C(C)N(C[C@@H]2CC[C@@H](Cc3ccc(-c4ccccc4)cc3)O2)C(=O)NC1C1CC1 (stereo partly specified) | -0.6 | -29.0 | -1.9 | 6.8 | -1.8 | nt | nt
CC(C)CNC(=O)COC(=O)c1c2c(nc3ccccc13)/C(=C\c1cccs1)CC2 | -0.9 | -40.9 | 6.6 | 20.4 | -3.7 | nt | nt
Cc1ccc(OCC(=O)Nc2ccc3c(c2)nc(CCN2CCN(c4ccccn4)CC2)n3C)cc1 | 0.5 | -3.9 | 5.3 | 1.8 | 3.4 | nt | nt
O=C1NC(=Nc2ccccc2Cl)S/C1=C\c1cccc([N+](=O)[O-])c1 | -44.5 | -55.9 | -0.5 | 53.9* | -0.7 | 67.5* | 26.3*
Cc1ccc(-n2c(SCC(=O)Nc3ccc(S(=O)(=O)Nc4cc(C)nc(C)n4)cc3)nnc2-c2cccs2)cc1 | -4.3 | nt | 5.3 | 43.1* | 4.5 | 41.6* | 11.2*
O=C(O)c1ccc(Cl)cc1Nc1nc2cc(Cl)ccc2o1 | -25.9 | -57.9 | 7.1 | 73.3* | -4.4 | 83.5* | 61.9*
O=C(O)C(=Cc1ccncc1)c1cccc2ccccc12 | 3.7 | -0.6 | -1.8 | 1.8 | 6.7 | nt | nt
CC(NC(=O)COC(=O)c1ccc2c(=O)n3c(nc2c1)CCCCC3)c1ccc(F)cc1 (stereo unspecified) | 1.1 | -3.1 | 3.2 | 0.2 | 6.6 | nt | nt
Cc1ccccc1N1CCN(C2CCCN(C(=O)CCC(F)(F)F)C2)CC1 (stereo unspecified) | -0.8 | 2.6 | -1.6 | -10.3 | 0.4 | nt | nt
COc1c(Cl)cc(Br)c(OC)c1C(=O)NC(=O)Nc1nc(C)cc(C)n1 | 5.4 | 3.9 | -2.1 | 3.9 | 2.0 | nt | nt
Cc1cc(O)cc(=O)n1-c1ccc(OC(F)F)cc1 | 11.1 | nt | -3.4 | 1.4 | 3.1 | nt | nt
Cc1ccc(NS(=O)(=O)c2ccc(OCC(=O)Nc3cccc([N+](=O)[O-])c3)c(C)c2)cc1 | -80.0 | -80.8 | 1.6 | 16.2 | -75.3 | nt | nt
CC(=O)Nc1ccc(S(=O)(=O)NNC(=O)c2cc3c4ccccc4n(C)c3s2)cc1 | -20.3 | -27.2 | 2.1 | 35.5* | -28.7 | 31.5 | 15.9*
COC(=O)c1scc(S(=O)(=O)C(C)C)c1N/N=C(\C#N)C(=O)c1ccc(Cl)cc1 | 1.1 | 5.3 | -5.6 | 51.1* | 9.5 | 60.7* | 22.6*
O=C1CC(NNc2ccccc2)C(=O)N1c1ccccc1 (stereo unspecified) | 9.1 | -2.5 | 1.4 | 10.7 | -6.3 | nt | nt
